Experimental findings from PubChem BioAssay AID573 (SRMLSC, 2007) are described below.

Hit rate of the full screen: of about 65,000 compounds, about 1,400 (2.2%) were called active. This excerpt belongs to a sample that is enriched for actives. A number with no mark means an inactive call.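 Rule for the calls: active = growth inhibition at or above a cutoff equal to the mean over every tested compound plus 3 SD (cut at about 60% in these data); inactive = the rest.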

The nature of the experiment: growth inhibitors of E. coli tolC mutant, primary screen, strain BW25113 ΔtolC::kan, 384-well (AID 573). The conditions noted are these: OD615, hits give high values, screened at 10 µM (by protocol). The gist of the method:
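System: E. coli ΔtolC::kan strain BW25113; Buffer or medium: LB broth supplemented with 50 µg/mL kanamycin; Compound: 10 µM final, single dose; Incubation: bacterial growth with compound for 20 h at 37 °C; Signal: A615 absorbance measurement; Evaluation: growth inhibition in percent.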
On to `Cc1cc(C)c(C#N)c(SCc2[nH]nc3c2C(c2ccccc2)C(C#N)=C(N)O3)n1` (stereo not drawn), for which the growth inhibition is 18.3%.
Next, `CC(=O)Nc1ccc(-c2nn3c(C)nnc3s2)cc1C`: -9.56%.
Take `CCn1c(SCC(=O)Nc2nc3ccc(OC)cc3s2)nnc1-c1ccoc1C`: the growth inhibition is 27.9%.
Next, `COc1ccccc1N1CCN(C(=O)c2cc(-c3ccc(Cl)c(Cl)c3)on2)CC1`: -3.17%; `O=C(CSc1nnc(-c2ccccc2)o1)N1CCOCC1`: -8.06%.
Next, `COc1ccc(Nc2cc(C)nc(-n3nc(C)cc3C)n2)cc1`: 17.6%; `COc1cccc(Nc2nnc(SCC(=O)N3CC(C)OC(C)C3)s2)c1` (stereo not drawn): 8.6%.
As to `COC(=O)c1cccc(NC(=O)CSc2nc(C)cc(=O)[nH]2)c1`, the growth inhibition was 10.2%.
Next, `O=C(Nc1ccccc1N1CCN(c2ccccc2)CC1)c1cccc(F)c1`: 17.8%; `O=C(COC(=O)c1ccc(Oc2ccccc2)cc1)Nc1nnc(-c2ccccc2)o1`: 100% (active).
The figure for `COC(=O)CSc1nc(C2CC2)nc2ccccc12` is 15.2%.
Take `N#CCCN(CCC#N)c1nnc(-c2ccccc2)s1`: the growth inhibition is 16.1%.
For `Cc1cccc(NC(=O)COc2ccc(Br)cc2C)n1`, the growth inhibition was 8.04%.
The figure for `COc1ccc(Cc2nnc(NS(=O)(=O)Cc3ccccc3)s2)cc1` is 5.52%.
Take `COc1ccccc1NC(=O)c1ccc(C)s1`: the growth inhibition was 14.1%.
Next, `COc1cc(-c2noc(C3CCCN(S(=O)(=O)c4cccc(Cl)c4)C3)n2)cc(OC)c1OC` (stereo not drawn): 35.2%.
The figure for `COc1cccc(-c2nnc(NC(=O)c3ccc(S(=O)(=O)N(CC(C)C)CC(C)C)cc3)o2)c1` is 98.8% (active).
On to `CC(C)c1nc(N2CCOCC2)c(C#N)c2c1COC(C)(C)C2`, for which the growth inhibition is 8.03%.
For `Cc1ccccc1OCC(=O)Nc1ccc(N2CCN(C(=O)C(C)C)CC2)c(Cl)c1`, the growth inhibition is 42.8%.
Next, `CC(=O)c1c(C)n([O-])c2ccccc2[n+]1=O`: 97.5% (active); `O=C(O)C1CC=CCC1C(=O)NCCc1ccccc1` (stereo not drawn): -21.4%; `COc1cccc(N(C(=O)c2ccn[nH]2)C2(C(=O)Nc3c(C)cccc3C)CCCCC2)c1`: 30.5%.
Turning to `Cn1c(=O)[nH]c(=O)c2c1nc(N(CCO)Cc1ccccc1)n2Cc1ccccc1Cl`, the growth inhibition is 0.78%.
Regarding `Cn1c(=O)c2c(nc(SCCNS(=O)(=O)c3ccccc3)n2C)n(C)c1=O`, the growth inhibition is 0.89%.
`O=C1NC(Nc2nc3ccccc3s2)(C(F)(F)F)C(=O)N1C1CCCCC1` (stereo not drawn): the growth inhibition is 100% (active).
The figure for `Clc1ccc(Cn2ncc3c(NCc4cccnc4)ncnc32)cc1` is 18.6%.
Take `COc1ccccc1N1CCN(C(=O)c2cc3c(-c4ccc(Cl)cc4)nn(C)c3s2)CC1`: the growth inhibition was 14.7%.
The figure for `COC(=O)c1cc(C(=O)CSc2nc(C)cc(C)n2)ccc1O` is 68% (active).
Next, `FC(F)(F)COc1nc(N2CCCCC2)nc(N2CCNCC2)n1`: 10.5%; `COc1cccc(NC(=O)CN(C)S(=O)(=O)c2ccc(C)cc2)c1`: 13.3%.
The figure for `C=CCn1c(N)c(S(=O)(=O)c2cccs2)c2nc3ccccc3nc21` is 26.6%; for `Cc1nonc1NC(=O)c1ccccc1Br` it is -1.19%; for `O=S(=O)(c1ccc(F)cc1)N1CCN(Cc2ccccc2C(F)(F)F)CC1` it is 38.3%.
As for `CCOC(=O)C1=C(C)NC(C)=C(C(=O)OCC)C1C1=COCCO1`, the growth inhibition is 5.25%.
The figure for `COCCNc1nc(-n2nc(C)cc2C)nc2sc3c(c12)CCCC3` is 94.3% (active).
Next, `Cc1cnc(NC(=O)CSc2nnc(-c3ccccc3)n2Cc2ccccc2)s1`: 1%; `O=C(Nc1ccccc1)N(Cc1cccnc1)Cc1ccco1`: -11.4%.
The figure for `CCCn1c(=NC(C)=O)c(C(=O)OCC)cc2c(=O)n3ccccc3nc21` is -3.58%; for `COc1ccc(Nc2oc(-c3ccccc3Cl)nc2C#N)cc1` it is 9.32%; for `COCCn1c(C)cc(C(=O)CSc2ncnc3sc4c(c23)CCC4)c1C` it is 0.17%.
With `CC1CCN(c2oc(-c3ccccc3F)nc2C#N)CC1`, the growth inhibition is 71.3% (active).
As to `CCOc1ccc(CC(=O)Nc2ccc(S(=O)(=O)Nc3cc(C)on3)cc2)cc1OCC`, the growth inhibition was 4.16%.
The figure for `CCCc1nc2ccccc2c(=O)n1NC(=O)c1c(O)c2ccccc2[nH]c1=O` is 72.5% (active); for `COc1ccc(C2=NOC(C(=O)NCc3ccco3)C2)cc1OC` (stereo not drawn) it is -12.4%.
Next, `CCc1nnc(NS(=O)(=O)c2ccc(NS(=O)(=O)c3ccccc3)cc2)s1`: 19%; `CCOC(=O)N1CCN(C(=O)c2cn(C)c3ccc(S(=O)(=O)N4CCCC4)cc3c2=O)CC1`: -22.7%; `N#Cc1nc(Cc2ccccc2)oc1NCCc1ccccc1`: 74.2% (active).
The figure for `CCOC(=O)Cn1c(CN(Cc2ccccc2)Cc2ccccc2)nc2c1c(=O)[nH]c(=O)n2C` is 13%; for `COc1ccc2c(c1)CCc1c(C(=O)N3CCCC3)noc1-2` it is -0.81%; for `CCSC1=C(C#N)C(=O)n2c1cc1c2CCCC1` it is 11.6%.
As to `O=C(Nc1cccc(F)c1)c1ccc(S(=O)(=O)N2CCCC2)cc1`, the growth inhibition was 8.01%.
Next, `COc1ccc2c(c1)CCc1c(C(=O)Nc3c(C)n(C)n(-c4ccccc4)c3=O)noc1-2`: -4.64%.
For the molecule `COc1cccc(NC(=O)Nc2nnc(N3CCCCC3C)s2)c1` (stereo not drawn), the growth inhibition is 61.5% (active).
Next, `O=C(O)c1ccc(NS(=O)(=O)c2cccc3nsnc23)cc1`: -25%.
Next, `CCC(Oc1ccccc1)C(=O)NCc1cccnc1` (stereo not drawn): -6.02%.
Consider `CCOc1ccc(S(=O)(=O)n2ccnc2)c2ccccc12`, for which the growth inhibition was 3.73%.
Next, `Cc1ccc2c(c1)c1ncnc(N3CCc4ccccc4C3)c1n2C`: 21.5%; `Cc1ccc(C2(c3ccc(C)cc3)NC(=O)N(Cc3c(C)noc3C)C2=O)cc1`: 94.9% (active).
Take `CC(C)CNC(=O)c1cc(-c2ccc(Br)cc2)on1`: the growth inhibition was 1.43%.
Turning to `COc1ccc(-c2csc(N3CCN(Cc4ccc5c(c4)OCO5)CC3)n2)cc1`, the growth inhibition is 5.4%.
Next, `COC(=O)NC1(C(F)(F)F)NC(=O)N(C2CCCCC2)C1=O` (stereo not drawn): -5.17%; `Cc1nc2nc(COc3ccccc3)[nH]n2c(=O)c1C`: 11.6%.
Next, `O=C(Nc1ccc2c(c1)OCO2)C1CC(c2c(F)cccc2Cl)=NO1` (stereo not drawn): 18%.
